From ChEMBL document CHEMBL1149900, “ent-Labdane diterpenoid lactone stereoisomers from Andrographis paniculata” (2008)

Each compound was assayed on HL-60 (assay: Antiproliferative activity against human HL60 cells by trypan blue assay).
Format: functional
Outline: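 HL-60 cells seeded at 1 × 10^5 cells/mL, exposed to test compound at 5, 10, 20, 40 or 60 µM for 3 days. Viable growth scored by trypan blue staining, with total cells counted on a hemocytometer. GI50 taken as the concentration halving cell growth. Reported as mean ± SD of three independent experiments, with adriamycin as positive control.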

| SMILES | GI50 [µM] |
| --- | --- |
| C=C1CC[C@@H]2[C@](C)(CO)[C@H](O)CC[C@@]2(C)[C@@H]1/C=C/C1=CCOC1=O | 25.6 |
| C=C1CC[C@H]2[C@@](C)(CCC(=O)[C@@]2(C)CO)[C@@H]1/C=C/C1=CCOC1=O | 19.2 |
| C=C1CC[C@@H]2[C@](C)(CO)[C@H](O)CC[C@@]2(C)[C@@H]1C/C=C1\C(=O)OC[C@H]1O | 6.3 |
| C=C1[C@H](O)C[C@@H]2[C@](C)(CO)[C@H](O)CC[C@@]2(C)[C@@H]1CCC1=CCOC1=O | 22.5 |
| C=C1CC[C@@H]2[C@](C)(CO)[C@H](O)CC[C@@]2(C)[C@@H]1C[C@@H](O)[C@H]1C(=O)OC[C@H]1O | 26.6 |
| C=C1CC[C@@H]2[C@](C)(CO)[C@H](O)CC[C@@]2(C)[C@@H]1C[C@H](O)[C@@H]1C(=O)OC[C@H]1O | 24.4 |
| C=C1CC[C@@H]2[C@](C)(CO)[C@H](O)CC[C@@]2(C)[C@@H]1CCO | 24.9 |
| C=C1CC[C@@H]2[C@](C)(CO)[C@H](O)CC[C@@]2(C)[C@@H]1/C=C/C1=CC(OC)OC1=O (some centres undefined) | 26.4 |
| C=C1CC[C@@H]2[C@](C)(CO)CCC[C@@]2(C)[C@@H]1CC/C(=C/CO)CO | 20.4 |
| C=C1CC[C@@H]2[C@](C)(CO)[C@H](O)CC[C@@]2(C)[C@@H]1/C=C/C(=O)O | 28.8 |
| C=C1CC[C@@H]2[C@](C)(CO)[C@H](O)CC[C@@]2(C)[C@@H]1CC/C(=C/CO)C(=O)O | 22.4 |
| C=C1CC[C@H]2[C@@](C)(CCC(=O)[C@@]2(C)CO)[C@@H]1CCC1=CCOC1=O | 22.8 |
| C=C1[C@@H](CCC2=CCOC2=O)[C@]2(C)CC[C@@H](O)[C@@](C)(CO)[C@H]2C[C@@H]1O | 25.2 |
| C=C1CC[C@@H]2[C@](C)(CO)CCC[C@@]2(C)[C@@H]1CCC1=CCOC1=O [ANDROGRAPANIN] | 20 |
| C=C1CC[C@@H]2[C@](C)(CO[C@@H]3O[C@H](CO)[C@@H](O)[C@H](O)[C@H]3O)[C@H](O)CC[C@@]2(C)[C@@H]1C/C=C1/C(=O)OC[C@H]1O [ANDROGRAPHISIDE] | 28.8 |
| C=C1CC[C@@H]2[C@](C)(CO)[C@H](O)CC[C@@]2(C)[C@@H]1C/C=C1/C(=O)OC[C@H]1O [ANDROGRAPHOLIDE] | 9.33 |
| C=C1CC[C@@H]2[C@](C)(CO)[C@H](O)CC[C@@]2(C)[C@@H]1CCC1=CCOC1=O [DEOXYANDROGRAPHOLIDE] | 25.5 |
| COc1cccc2c1C(=O)c1c(O)c3c(c(O)c1C2=O)C[C@@](O)(C(=O)CO)C[C@@H]3O[C@H]1C[C@H](N)[C@H](O)[C@H](C)O1 [DOXORUBICIN] | 0.018 |
| C=C1CC[C@@H]2[C@](C)(CO[C@@H]3O[C@H](CO)[C@@H](O)[C@H](O)[C@H]3O)CCC[C@@]2(C)[C@@H]1CCC1=CCOC1=O [NEOANDROGRAPHOLIDE] | 26.7 |
